The results in this text go back to ChEMBL document CHEMBL4400509, “Conversion of Quinazoline Modulators from Inhibitors to Activators of β-Glucocerebrosidase” (J Med Chem, 2019).

Structures are written as SMILES. Calls of active or inactive are those of the source. The rule behind the calls is not given here.

The target of test [1] is T1, Lysosomal acid glucosylceramidase (Homo sapiens, UniProt P04062).
T1 sequence (P04062 whole entry): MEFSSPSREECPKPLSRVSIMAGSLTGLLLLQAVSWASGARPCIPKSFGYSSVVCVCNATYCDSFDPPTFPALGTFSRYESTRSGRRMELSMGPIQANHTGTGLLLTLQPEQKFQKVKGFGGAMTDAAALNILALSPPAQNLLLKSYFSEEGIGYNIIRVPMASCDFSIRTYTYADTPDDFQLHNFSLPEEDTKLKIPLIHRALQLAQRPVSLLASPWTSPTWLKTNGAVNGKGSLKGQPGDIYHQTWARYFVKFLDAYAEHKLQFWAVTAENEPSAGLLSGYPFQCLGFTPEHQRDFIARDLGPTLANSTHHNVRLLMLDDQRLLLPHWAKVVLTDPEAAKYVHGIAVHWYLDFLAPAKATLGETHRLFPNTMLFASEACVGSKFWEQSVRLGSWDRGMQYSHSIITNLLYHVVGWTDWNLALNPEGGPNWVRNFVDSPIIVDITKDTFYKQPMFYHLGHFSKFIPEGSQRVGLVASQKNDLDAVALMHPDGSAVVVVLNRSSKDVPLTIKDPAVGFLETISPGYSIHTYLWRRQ
In words: Activation of wild type recombinant human lysosomal beta-glucocerebrosidase using 4-methylumbelliferyl-beta-D-glucopyranoside as substrate preincubated for 5 mins followed by substrate addition and measured after 30 mins by fluorescence assay. The gist of the method:
(§1)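 Recombinant wild-type human GCase (velaglucerase alfa), 7.5 nM final, in 50 mM citric acid/176 mM K2HPO4/0.01% Tween-20, pH 5.9. Enzyme was preincubated 5 min at room temperature with compound (12-point series, 48 nM–100 μM final). 4MU-β-Glc (1.5 mM final) was added, and the reaction ran 30 min at 37 °C. It was stopped with 1 M NaOH/1 M glycine, pH 10, and read at ex 365/em 440 nm. Triplicate, mean.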

Test [2] concerns the target T2, Lysosomal acid glucosylceramidase (Homo sapiens) (UniProt P04062).
T2 sequence (whole entry): T1 sequence (P04062 whole entry)
In words: Activation of wild type recombinant human lysosomal beta-glucocerebrosidase at 0.048 to 100 uM using 4-methylumbelliferyl-beta-D-glucopyranoside as substrate preincubated for 5 mins followed by substrate addition and measured after 30 mins by fluorescence assay relative to control. The gist of the method: as §1

The species named for another test is Homo sapiens. In words: Induction of post-ER GCase activity in fibroblast cells harboring N370S/84GG double mutant derived from Gaucher's disease patient at 25 uM using PFB-FDGlu as substrate preincubated for 3 days followed by substrate addition and measured after 1 hr for every 20 mins in presence of bafilomycin by fluorescence assay. Format: cell-based.
The next test relates to Fibroblast. In words: Induction of post-ER GCase level in fibroblast cells harboring N370S/84GG double mutant derived from Gaucher's disease patient at 25 uM by immunoblotting analysis. As to conditions: Homo sapiens. Format: functional, cell-based. Summed up: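 N370S/84GG patient fibroblasts, compound-treated 3 days (DMSO 0.1% v/v vehicle) and lysed in 1% Triton X-100. Lysates were left undigested or digested with Endo H or PNGase F. They were then immunoblotted for GCase with GAPDH as loading control, and post-ER form was taken as Endo H-resistant band. n = 4.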
On the technique in general: Immunoblotting shows a protein as a band on a membrane.

Test [3] addresses T1, Lysosomal acid glucosylceramidase. In words: Inhibition of wild type recombinant human lysosomal beta-glucocerebrosidase using 4-methylumbelliferyl-beta-D-glucopyranoside as substrate preincubated for 5 mins followed by substrate addition and measured after 30 mins by fluorescence assay.

The term AC50 denotes the concentration giving half of the maximal activity seen. One may read the Emax as the greatest response seen or fitted, relative to the assay's reference. `CN(Cc1ccc2c(c1)OCCO2)c1nc(-c2cccnc2)nc2ccccc12`: the AC50 in test [1] (read-out: AC50) came to 4.88 µM. The Emax in test [2] worked out at 488%.
With `c1ccc(C2CCCN(c3nc(-c4cccnc4)nc4ccccc34)C2)cc1` (configuration not stated), the AC50 in test [1] (read-out: AC50) was determined as 4.66 µM. Besides, the Emax in test [2] was found to be 130%.
For the molecule `c1cncc(-c2nc(N3CCc4c([nH]c5ccccc45)C3)c3ccccc3n2)c1`, the AC50 in test [1] (read-out: AC50) worked out at 4.27 µM. For the same molecule, the Emax in test [2] is 175%.
For the molecule `c1cncc(-c2nc(N3CCCOCC3)c3ccccc3n2)c1`, in test [1] (read-out: AC50), the AC50 was determined as 44.1 µM. For the same molecule, in test [2], the Emax came to 423%.
For `OC[C@H]1CNC[C@@H](O)[C@@H]1O`, the result in the test filed under Homo sapiens and in the test with Fibroblast was inactive.
In the case of `CN(Cc1nc2ccccc2[nH]1)c1nc(-c2cccnc2)nc2ccccc12`, the AC50 in test [1] (read-out: AC50) was 7.92 µM. For the same molecule, the Emax in test [2] came out at 197%.
For the molecule `CN(Cc1ccc2ccccc2c1)c1nc(-c2cccnc2)nc2ccccc12`, the AC50 in test [1] (read-out: AC50) stood at 3.8 µM. For the same molecule, the Emax in test [2] came out at 155%.
The like results for `CN(CCCOc1ccccc1)c1nc(-c2cccnc2)nc2ccccc12` were, in that order, 6.16 µM and 208%.
Usually IC50 stands for the concentration at which inhibition is half-maximal. On to `c1ccc(OCCCNc2nc(-c3cccnc3)nc3ccccc23)cc1`, for which the IC50 in test [3] was determined as 2.54 µM.
Consider `CCCN(CCOc1ccccc1)c1nc(-c2cccnc2)nc2ccccc12`, for which the AC50 in test [1] (read-out: AC50) was 3.18 µM. For the same molecule, the Emax in test [2] was found to be 132%.
On to `c1ccc(COCCNc2nc(-c3cccnc3)nc3ccccc23)cc1`, for which the IC50 in test [3] was determined as 7.3 µM.
In the case of `CN(CCOc1ccccc1)c1nc(-c2cccs2)nc2ccccc12`, in test [1], the AC50 entry is “Not Active”. In addition, the Emax entry in test [2] is “inactive”.
Regarding `CCN(CCOc1ccccc1)c1nc(-c2cccnc2)nc2ccccc12`, the AC50 in test [1] (read-out: AC50) turned out to be 5.38 µM. The Emax in test [2] worked out at 478%.
For `CN(Cc1nc2ccccc2o1)c1nc(-c2cccnc2)nc2ccccc12`, the AC50 in test [1] (read-out: AC50) was 16.1 µM. For the same molecule, the Emax in test [2] amounted to 643%.
For `CN(CCOc1ccccc1)c1nc(-c2cccnc2)nc2ccccc12`, in test [1] (read-out: AC50), the AC50 was 2.3 to 3.55 µM. Also, the Emax in test [2] is 552 to 761%.
`CC(COc1ccccc1)Nc1nc(-c2cccnc2)nc2ccccc12` (configuration not stated): the IC50 in test [3] came out at 1.88 µM.
Regarding `c1ccc(CC2CCCN(c3nc(-c4cccnc4)nc4ccccc34)C2)cc1` (configuration not stated), the concentration at half-maximal activity (AC50) in test [1] (read-out: AC50) stood at 5.18 µM. Besides, in test [2], the Emax amounted to 160%.
The like results for `CN(c1nc(-c2cccnc2)nc2ccccc12)C1CCCC1` were, in that order, 6.36 µM and 149%.
Regarding `CN(c1nc(-c2cccnc2)nc2ccccc12)C1CCCCC1`, the AC50 in test [1] (read-out: AC50) turned out to be 2.36 µM. Moreover, the Emax in test [2] was 137%.
Consider `CC(CN(C)c1nc(-c2cccnc2)nc2ccccc12)Oc1ccccc1` (configuration not stated), for which the AC50 in test [1] (read-out: AC50) amounted to 8.97 µM. Moreover, the Emax in test [2] is 390%.
Take `CN(CCOc1ccccc1)c1nc(-c2ccoc2)nc2ccccc12`: the AC50 in test [1] (read-out: AC50) turned out to be 1.68 µM. In addition, the Emax in test [2] stood at 145%.
On to `CN(Cc1ccc2nsnc2c1)c1nc(-c2cccnc2)nc2ccccc12`, for which, in test [1] (read-out: AC50), the AC50 turned out to be 1.84 µM. In addition, in test [2], the Emax came to 337%.
As for `CN(Cc1cnc2ccccc2n1)c1nc(-c2cccnc2)nc2ccccc12`, the AC50 in test [1] (read-out: AC50) was determined as 1.63 µM. The Emax in test [2] is 674%.
Turning to `c1ccc(O[C@@H]2CCCN(c3nc(-c4cccnc4)nc4ccccc34)C2)cc1`, the AC50 in test [1] (read-out: AC50) turned out to be 3.65 µM. Moreover, the Emax in test [2] came out at 302%.
Consider `CN1Cc2ccc(CN(C)c3nc(-c4cccnc4)nc4ccccc34)cc2C1`, for which the AC50 in test [1] (read-out: AC50) is 14.9 µM. For the same molecule, the Emax in test [2] was 428%.
Take `c1ccc(OCCNc2nc(-c3cccnc3)nc3ccccc23)cc1`: the AC50 in test [1] (read-out: AC50) was 1.56 µM. Further, in test [2], the Emax was 140%.
Turning to `CN(CCOc1ccccc1)c1nc(-c2ccsc2)nc2ccccc12`, the AC50 result in test [1] is “Not Active”. Also, the Emax entry in test [2] is “inactive”.
In the case of `CN(CCOc1ccccc1)c1nc(-c2ccco2)nc2ccccc12`, the AC50 in test [1] (read-out: AC50) stood at 21.7 µM. Moreover, the Emax in test [2] is 229%.
For the molecule `CN(c1nc(-c2cccnc2)nc2ccccc12)C1CCCCCC1`, in test [3], the IC50 amounted to 9.94 µM.
Turning to `c1cncc(-c2nc(N3CCOc4ccccc4C3)c3ccccc3n2)c1`, the AC50 in test [1] (read-out: AC50) was found to be 9.74 µM. Also, in test [2], the maximum response (Emax) was found to be 438%.
As to `CN(CCOc1ccccc1)c1nc(-c2ccccc2)nc2ccccc12`, the AC50 result in test [1] was “Not Active”. In test [2], the Emax result was “inactive”.
Consider `CN(CCCCc1ccccc1)c1nc(-c2cccnc2)nc2ccccc12`, for which, in test [1] (read-out: AC50), the AC50 turned out to be 3.99 µM. Further, the Emax in test [2] is 190%.
Consider `CN(CCc1ccccc1)c1nc(-c2cccnc2)nc2ccccc12`, for which the AC50 in test [1] (read-out: AC50) stood at 1.39 µM. Besides, the Emax in test [2] was 126%.
Regarding `c1ccc(CC2CCCCN2c2nc(-c3cccnc3)nc3ccccc23)cc1` (configuration not stated), the AC50 in test [1] (read-out: AC50) is 4.47 µM. Moreover, the Emax in test [2] is 364%.
`c1ccc(OCCN(CC2CC2)c2nc(-c3cccnc3)nc3ccccc23)cc1`: the AC50 result in test [1] was “Not Active”. The Emax result in test [2] is “inactive”.
Take `c1ccc(OC2CCN(c3nc(-c4cccnc4)nc4ccccc34)C2)cc1` (configuration not stated): the AC50 in test [1] (read-out: AC50) worked out at 1.17 µM. Besides, in test [2], the Emax was 276%.
In the case of `CC(CNc1nc(-c2cccnc2)nc2ccccc12)Oc1ccccc1` (configuration not stated), the IC50 in test [3] was determined as 4.24 µM.
On to `CN(c1nc(-c2cccnc2)nc2ccccc12)[C@@H]1CCc2ccccc2C1`, for which the IC50 in test [3] came out at 5.87 µM.
Regarding `CN(c1nc(-c2cccnc2)nc2ccccc12)C1CCCCCCC1`, the IC50 in test [3] is 8.38 µM.
Regarding `CN(Cc1ccc2c(c1)OCO2)c1nc(-c2cccnc2)nc2ccccc12`, the AC50 in test [1] (read-out: AC50) came out at 1.63 µM. Further, in test [2], the Emax was determined as 160%.
The like results for `CC(COc1ccccc1)N(C)c1nc(-c2cccnc2)nc2ccccc12` (configuration not stated) were, in that order, 7.52 µM and 345%.
The like results for `c1ccc(O[C@H]2CCCN(c3nc(-c4cccnc4)nc4ccccc34)C2)cc1` were, in that order, 4.75 µM and 237%.
For the molecule `CN(CCOc1ccccc1)c1nc(-c2cncnc2)nc2ccccc12`, the AC50 in test [1] (read-out: AC50) is 0.89 µM. For the same molecule, the Emax in test [2] turned out to be 634%.
In the case of `CN(CCOc1ccccc1)c1nc(-c2ccccn2)nc2ccccc12`, the AC50 in test [1] (read-out: AC50) was above 50 µM.
For the molecule `CN(CCCc1ccccc1)c1nc(-c2cccnc2)nc2ccccc12`, the Emax in test [2] turned out to be 223%.
Consider `CN(CCOCc1ccccc1)c1nc(-c2cccnc2)nc2ccccc12`, for which, in test [1] (read-out: AC50), the AC50 worked out at 16.9 µM. The maximal effect (Emax) in test [2] worked out at 394%.
As to `CN(C[C@@H]1COc2ccccc2O1)c1nc(-c2cccnc2)nc2ccccc12`, the AC50 in test [1] (read-out: AC50) came to 2.37 µM. Besides, the Emax in test [2] stood at 296%.
Regarding `CN(c1nc(-c2cccnc2)nc2ccccc12)[C@H]1CCc2ccccc2C1`, the IC50 in test [3] turned out to be 0.43 µM.
In the case of `c1cncc(-c2nc(N3CCc4[nH]c5ccccc5c4C3)c3ccccc3n2)c1`, in test [1], the AC50 entry is reported as “Not Active”. Besides, the Emax result in test [2] is “inactive”.
`CN(Cc1nc2ccccc2s1)c1nc(-c2cccnc2)nc2ccccc12`: the AC50 in test [1] (read-out: AC50) amounted to 6.9 µM. Moreover, the Emax in test [2] was 517%.
The like results for `CN(CCOc1ccccc1)c1nc(-c2ccncc2)nc2ccccc12` were, in that order, 2.89 µM and 690%.
